This note sets out measurements from ChEMBL document CHEMBL4229377, “Design, synthesis and bioevaluation of 1,2,3,9-tetrahydropyrrolo[2,1-b]quinazoline-1-carboxylic acid derivatives as potent neuroprotective agents” (Eur J Med Chem, 2018).

As usually defined, the half-life is how long it takes for the measured level to halve. A lower half-life goes with fast loss.

Calls of active or inactive are those of the source. No cut-off for these calls is given here.

The test system of data set [1] is SH-SY5Y. Briefly: Neuroprotective activity against NMDA-induced cell damage in human SH-SY5Y cells assessed as cell viability at 0.1 uM preincubated for 6 hrs followed by NMDA addition and measured after 30 mins by MTT assay (reference value: 58.7 +/- 2.3%). The data set is classed as functional. To be noted: read-out: Activity.
Data set [2] addresses Glutamate receptor ionotropic, NMDA 2B (Homo sapiens) (UniProt Q13224). The experiment in a line: Antagonist activity at NR2B NMDA receptor in human SH-SY5Y cells assessed as inhibition of NMDA-induced decrease in ERK1/2 phosphorylation at 0.1 to 10 uM preincubated for 6 hrs followed by NMDA addition and measured after 30 mins by Western blot analysis. The format is cell-based. The essentials: (§1)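 SH-SY5Y lysates were analysed by Western blot for NR2B expression and for p-ERK1/2 relative to total ERK. Data are means ± S.E.M., n = 3, compared against control and NMDA-treated groups.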
Background: In western blotting, separated proteins are transferred to a membrane and probed.

The nature of data set [3]: Half life in human liver microsomes at 10 uM preincubated for 10 mins followed by NADPH addition and measured up to 60 mins. The data set is classed as ADME, microsome. The gist of the method: (§2)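 Human liver microsomes were incubated for 60 min with an NADPH regenerating system to derive T1/2 and CL (µL/min/mg). A no-cofactor sample, with buffer replacing NADPH, was run alongside over 60 min to give % parent remaining.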
On the technique in general: Liver microsomes are vesicles of endoplasmic reticulum, rich in cytochrome P450 enzymes.

Data set [4] can be described thus: Clearance in human liver microsomes at 10 uM preincubated for 10 mins followed by NADPH addition and measured up to 60 mins. The data set is classed as ADME, microsome. The settings on record: read-out: CLH. The essentials:
as §2

The test system of data set [5] is SH-SY5Y. The experiment in a line: Neuroprotective activity against NMDA-induced cell damage in human SH-SY5Y cells assessed as cell viability at 100 uM preincubated for 6 hrs followed by NMDA addition and measured after 30 mins by MTT assay (reference value: 58.7 +/- 2.3%). (Tetrazolium assays rely on reduction of a dye to a coloured formazan, in cell work by metabolically active cells.)

In data set [6] the target is Glutamate receptor ionotropic, NMDA 2B (Homo sapiens) (UniProt Q13224). The experiment in a line: Antagonist activity at NR2B NMDA receptor in human SH-SY5Y cells assessed as inhibition of NMDA-induced intracellular Ca2+ influx at 10 uM incubated for 3 hrs prior to fluo-3AM dye addition for 30 mins followed by NMDA addition and measured every 5 secs by laser scanning confocal microscopic analysis. The data set is classed as cell-based. The essentials:
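SH-SY5Y cells were loaded with fluo-3 AM, and cytoplasmic Ca²⁺ was followed as green fluorescence by laser scanning confocal microscopy over time. NMDA was added at 2 mM final to cells with or without compound pretreatment; n = 9 cells per group.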

The subject of data set [7] is SH-SY5Y. The experiment in a line: Down regulation of NMDA-induced NR2B level in human SH-SY5Y cells at 0.1 to 10 uM preincubated for 6 hrs followed by NMDA addition and measured after 30 mins by Western blot analysis. The format is functional, cell-based. The essentials: as §1
Data set [8] deals with SH-SY5Y. The experiment in a line: Neuroprotective activity against NMDA-induced cell damage in human SH-SY5Y cells assessed as cell viability at 10 uM preincubated for 6 hrs followed by NMDA addition and measured after 30 mins by MTT assay (reference value: 58.7 +/- 2.3%). The format is functional. To be noted: read-out: Activity.
Data set [9] deals with SH-SY5Y. The experiment in a line: Neuroprotective activity against NMDA-induced cell damage in human SH-SY5Y cells assessed as cell viability at 1 uM preincubated for 6 hrs followed by NMDA addition and measured after 30 mins by MTT assay (reference value: 58.7 +/- 2.3%). The format is functional. To be noted: read-out: Activity.
Data set [10] is described as follows: Metabolic stability in human liver microsomes assessed as parent compound remaining at 10 uM after 60 mins in absence of NADPH. The settings on record: read-out: Stability. The format is ADME, microsome. The essentials: as §2

Glutamate receptor ionotropic, NMDA 2B (Homo sapiens), sequence (Q13224 27-1484 limits assumed): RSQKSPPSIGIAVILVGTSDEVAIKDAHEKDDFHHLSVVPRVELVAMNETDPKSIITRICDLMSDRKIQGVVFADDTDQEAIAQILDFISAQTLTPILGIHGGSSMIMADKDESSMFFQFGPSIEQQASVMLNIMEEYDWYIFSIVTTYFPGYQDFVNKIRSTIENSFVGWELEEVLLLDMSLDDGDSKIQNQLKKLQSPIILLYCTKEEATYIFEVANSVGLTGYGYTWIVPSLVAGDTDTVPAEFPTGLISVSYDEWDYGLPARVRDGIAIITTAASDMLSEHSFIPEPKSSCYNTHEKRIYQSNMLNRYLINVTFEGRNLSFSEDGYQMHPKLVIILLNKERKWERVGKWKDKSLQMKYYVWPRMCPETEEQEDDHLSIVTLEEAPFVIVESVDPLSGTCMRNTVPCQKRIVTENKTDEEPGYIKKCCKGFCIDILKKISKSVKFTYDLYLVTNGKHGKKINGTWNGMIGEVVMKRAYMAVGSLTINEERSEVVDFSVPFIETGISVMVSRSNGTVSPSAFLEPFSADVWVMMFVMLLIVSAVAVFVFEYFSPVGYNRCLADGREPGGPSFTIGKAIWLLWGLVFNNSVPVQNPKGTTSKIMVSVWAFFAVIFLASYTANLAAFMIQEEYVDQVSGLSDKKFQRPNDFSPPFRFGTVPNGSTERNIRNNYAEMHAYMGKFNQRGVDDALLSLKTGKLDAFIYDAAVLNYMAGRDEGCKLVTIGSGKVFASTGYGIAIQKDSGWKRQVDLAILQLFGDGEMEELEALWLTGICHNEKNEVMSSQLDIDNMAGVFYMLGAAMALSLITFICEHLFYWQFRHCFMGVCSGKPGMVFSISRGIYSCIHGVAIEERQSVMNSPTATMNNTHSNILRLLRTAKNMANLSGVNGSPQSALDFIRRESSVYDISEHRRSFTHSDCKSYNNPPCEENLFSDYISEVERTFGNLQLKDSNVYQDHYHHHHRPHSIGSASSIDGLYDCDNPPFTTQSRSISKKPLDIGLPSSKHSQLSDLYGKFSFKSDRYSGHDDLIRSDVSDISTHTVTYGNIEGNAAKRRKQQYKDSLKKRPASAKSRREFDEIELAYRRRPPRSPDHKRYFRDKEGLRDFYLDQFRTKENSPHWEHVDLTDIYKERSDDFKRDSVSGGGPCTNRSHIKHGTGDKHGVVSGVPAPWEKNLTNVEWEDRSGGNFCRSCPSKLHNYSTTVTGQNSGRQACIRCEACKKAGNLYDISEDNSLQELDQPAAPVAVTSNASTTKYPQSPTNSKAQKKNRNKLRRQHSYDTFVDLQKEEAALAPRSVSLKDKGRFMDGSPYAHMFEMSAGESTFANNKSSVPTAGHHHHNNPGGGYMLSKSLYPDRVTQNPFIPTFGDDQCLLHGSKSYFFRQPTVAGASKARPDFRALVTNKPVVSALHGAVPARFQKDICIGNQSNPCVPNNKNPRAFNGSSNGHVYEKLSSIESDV

On to `O=C(NCCc1ccc(O)cc1)[C@@H]1CCC2=Nc3ccc(Br)cc3CN21`, for which the viability at 0.1 µM in the data set with SH-SY5Y [1] was 75.8%. Also, the inhibition result in [2] and in data set [6] was “Active” in each case. This compound also showed a half-life at 10 µM in [3] of 29.9 min. Further, the microsomal CLint at 10 µM in [4] was 46.3 µL/min/mg. Moreover, the Activity in the data set with SH-SY5Y [5] is 78.6%. Also, the result in the data set with SH-SY5Y [7] was Active. In addition, the viability at 10 µM with SH-SY5Y [8] was 84.4%. Besides, the viability at 1 µM in the data set on SH-SY5Y [9] was determined as 80%. In [10], the remaining at 1 h, 10 µM was determined as 99.3%.
